Experimental data taken from ChEMBL document CHEMBL4725354 (J Med Chem, 2020).

Columns and labels:
[1] = Cytotoxicity against human A2780 cells assessed as reduction in cell viability after 72 hrs by MTT assay
[2] = system: ABCB1; experiment: Therapeutic ratio of GI50 for Growth inhibition of A2780/ADR cells over expressing human ABCB1 to IC50 for inhibition of human ABCB1 expressed in A2780/ADR cells preincubated for 30 mins followed by calcein AM addition and measured every 60 secs for 60 mins by fluorescence assay; conditions: A2780/ADR cells overexpressing human ABCB1, probe calcein AM
[3] = molecular target: T1, Broad substrate specificity ATP-binding cassette transporter ABCG2 (Homo sapiens, UniProt Q9UNQ0); experiment: Inhibition of human ABCG2 expressed in MDCK2 cells co-expressing GFP preincubated for 15 mins followed by pheophorbideA addition and measured after 2 hrs by flow cytometric analysis; type: cell-based, MDCK-II
T1 sequence (Q9UNQ0 whole entry): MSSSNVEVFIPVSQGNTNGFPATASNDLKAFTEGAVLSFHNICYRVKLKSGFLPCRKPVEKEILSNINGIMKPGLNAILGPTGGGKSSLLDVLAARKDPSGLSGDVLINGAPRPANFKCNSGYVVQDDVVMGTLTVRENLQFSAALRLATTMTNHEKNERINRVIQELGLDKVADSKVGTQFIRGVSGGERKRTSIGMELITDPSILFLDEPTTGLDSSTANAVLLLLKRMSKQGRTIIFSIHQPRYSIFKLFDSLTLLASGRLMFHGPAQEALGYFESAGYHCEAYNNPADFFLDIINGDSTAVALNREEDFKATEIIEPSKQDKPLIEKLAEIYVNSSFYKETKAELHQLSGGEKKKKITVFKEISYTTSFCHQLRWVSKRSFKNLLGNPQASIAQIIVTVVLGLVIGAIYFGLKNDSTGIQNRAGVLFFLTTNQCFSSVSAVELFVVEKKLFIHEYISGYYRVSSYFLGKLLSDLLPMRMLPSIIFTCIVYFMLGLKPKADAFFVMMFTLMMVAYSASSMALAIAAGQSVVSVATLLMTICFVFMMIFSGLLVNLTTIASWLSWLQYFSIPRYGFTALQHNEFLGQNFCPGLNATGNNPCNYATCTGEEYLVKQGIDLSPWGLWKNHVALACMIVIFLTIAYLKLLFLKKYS
Summary of the method: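 Pheophorbide A added to 0.5 µM final and incubated 2 h. Read by flow cytometry (ex 488, em 695/50 nm); GFP expression checked at 525/30 nm. IC50 from 3- or 4-parameter logistic fit.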

[4] = molecular target: ATP-dependent translocase ABCB1 (Homo sapiens, UniProt P08183); experiment: Inhibition of human ABCB1 expressed in A2780/ADR cells preincubated for 30 mins followed by calcein AM addition and measured every 60 secs for 60 mins by fluorescence assay; type: cell-based
Summary of the method: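 ABCB1 in A2780/ADR cells (kept resistant by one passage in 1 µM doxorubicin every 10 passages). 30,000 cells per well in Krebs-HEPES buffer, preincubated 30 min at 37 °C with inhibitor. Calcein AM added from a 3.125 µM solution. Fluorescence (ex 485, em 520 nm) read every 60 s for 60 min. Initial linear slopes vs log concentration fitted to give IC50.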

[5] = system: MDCK-II; experiment: Cytotoxicity against MDCK2 cells assessed as reduction in cell viability at 10 uM after 72 hrs by MTT assay; type: cell-based, Canis lupus familiaris; conditions: dog
Summary of the method: (§1)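 Single-concentration screen at 10 µM in MDCK II BCRP and parental MDCK II cells. MTT assay, 72 h at 37 °C, 5% CO2. Viability referenced to culture medium (100%) and 10% DMSO (0%). Mean ± SEM of at least three independent experiments with duplicates.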

[6] = Cytotoxicity against MDCK2 cells assessed as reduction in cell viability after 72 hrs by MTT assay; type: cell-based, Canis lupus familiaris, MDCK-II; conditions: dog
Summary of the method: (§2)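 MTT viability assay. Compound dilutions in culture medium (3.2 to 1000 µM as prepared). About 2,000 cells per well, 72 h at 37 °C, 5% CO2. Culture medium set as 100% and 10% DMSO as 0% viability. MTT added for 1 h, formazan dissolved in DMSO, absorbance read at 570 nm with 690 nm background. GI50 from nonlinear regression of absorbance vs log concentration; at least three independent experiments, duplicates, mean ± SEM.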

[7] = Cytotoxicity against MDCK cells over expressing ABCC1 assessed as reduction in cell viability after 72 hrs by MTT assay; type: ADME, cell-based, Canis lupus familiaris, MDCK-II; conditions: dog, MDCK cells overexpressing ABCC1
Summary of the method: as §2

[8] = system: ABCG2; experiment: Therapeutic ratio of GI50 for growth inhibition of MDCK2 cells over expressing human ABCG2 to IC50 for inhibition of human ABCG2 expressed in MDCK2 cells co-expressing GFP; conditions: dog, MDCK2 cells overexpressing human ABCG2
[9] = Cytotoxicity against MDCK2 cells over expressing human ABCG2 assessed as reduction in cell viability after 72 hrs by MTT assay; type: ADME, cell-based, Canis lupus familiaris, MDCK-II; conditions: dog, MDCK2 cells overexpressing human ABCG2
Summary of the method: as §2

[10] = system: ABCC1; experiment: Therapeutic ratio of GI50 for Growth inhibition of MDCK2 cells over expressing human ABCC1 to IC50 for inhibition of human ABCC1 expressed in MDCK2 cells preincubated for 30 mins followed by calcein AM addition and measured every 60 secs for 60 mins by fluorescence assay; conditions: dog, MDCK2 cells overexpressing human ABCC1, probe calcein AM
[11] = system: MDCK-II; experiment: Cytotoxicity against MDCK2 cells over expressing human ABCG2 at 10 uM assessed as reduction in cell viability after 72 hrs by MTT assay; type: ADME, cell-based, Canis lupus familiaris; conditions: dog
Summary of the method: as §1

[12] = Cytotoxicity against human A2780/ADR cells over expressing ABCB1 assessed as reduction in cell viability after 72 hrs by MTT assay; type: ADME, cell-based; conditions: A2780/ADR cells overexpressing ABCB1
Summary of the method: as §2

[13] = molecular target: T2, ABCG2 (Homo sapiens, UniProt Q9UNQ0); experiment: Inhibition of human ABCG2 expressed in MDCK2 cells co-expressing GFP preincubated for 15 mins followed by pheophorbideA addition and measured after 2 hrs by flow cytometric analysis relative to control; type: cell-based, MDCK-II; conditions: probe pheophorbide A, read-out: Imax
T2 sequence (Q9UNQ0 whole entry): T1 sequence (Q9UNQ0 whole entry)

[14] = Down regulation of ABCG2 in MDCK2 cells at 10 nM after 4 days by Western blot analysis; type: functional, Canis lupus familiaris, MDCK-II; conditions: time 4 day
Summary of the method: (§3)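 ABCG2-GFP MDCK II cells seeded in T25 flasks (86,000 for 4 days, 17,200 for 7 days). Exposed to modulator (10 nM) and/or SN-38 (0.5 µM) for 4 or 7 days. 15 µg protein run on stain-free 10% SDS-PAGE and transferred to PVDF. Probed with BXP-21 (1:200, overnight, 4 °C) and HRP secondary, ECL detection. Bands normalised to total protein and to the untreated control; one-sample t-test.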

[15] = Growth inhibition of MDCK2 cells over expressing human ABCG2 after 72 hrs by MTT assay; type: ADME, cell-based, Canis lupus familiaris, MDCK-II; conditions: dog, MDCK2 cells overexpressing human ABCG2
Summary of the method: as §2

[16] = molecular target: T1, Broad substrate specificity ATP-binding cassette transporter ABCG2; experiment: Inhibition of human ABCG2-mediated multidrug resistance in MDCK2 cells assessed as potentiation of SN-38-induced cytotoxicity by measuring half-maximal cell death acceleration at 10 to 50 nM measured at 5.75 days by MTT assay; type: cell-based, MDCK-II; conditions: dose 10-50 nM, time 5.7 day; read-out: Activity
Summary of the method: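 MDCK II cells transfected with human ABCG2–GFP were exposed to SN-38 at 0.5 µM final, alone or with modulator at 0, 10, 25 or 50 nM. Cells were seeded at 10,000 down to 200 per well according to read-out day and kept at 37 °C, 5% CO2. MTT viability was read daily for 7 days. Inflection points of the viability–time curves were regressed against modulator concentration. At least 3 independent experiments, triplicates.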

[17] = Growth inhibition of MDCK2 cells after 72 hrs by MTT assay; type: cell-based, Canis lupus familiaris, MDCK-II; conditions: dog
Summary of the method: as §2

[18] = Down regulation of ABCG2 in MDCK2 cells at 10 nM after 7 days by Western blot analysis; type: functional, Canis lupus familiaris, MDCK-II; conditions: time 7 day
Summary of the method: as §3

[19] = molecular target: T1, Broad substrate specificity ATP-binding cassette transporter ABCG2; experiment: Inhibition of human ABCG2 expressed in MDCK2 cells co-expressing GFP preincubated for 30 mins followed by Hoechst 33342 addition and measured every 60 sec for 120 mins by fluorescence assay; type: cell-based, MDCK-II
Summary of the method: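 MDCK II cells transfected with human ABCG2 cDNA C-terminally fused to GFP. Hoechst 33342 added at 1 µM final. Fluorescence (ex 355, em 460 nm) read every 60 s for 120 min. Steady-state means vs log concentration fitted by 3- or 4-parameter logistic to give IC50.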

[20] = molecular target: T1, Broad substrate specificity ATP-binding cassette transporter ABCG2; experiment: Inhibition of human ABCG2-mediated multidrug resistance in MDCK2 cells assessed as potentiation of SN-38-induced cytotoxicity at 10 nM after 7 days by MTT assay relative to SN-38 alone; type: cell-based; conditions: mdck-ii, 168 h, 0.01 µM, time 7 day
Summary of the method: (§4)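 Time-dependent reversal in ABCG2-GFP MDCK II cells: SN-38 at 0.5 µM with modulator at 0, 10, 25 or 50 nM. Seeding density decreased with assay day (10,000 cells for day 1 down to 200 for day 7). MTT viability read daily for 7 days. Results normalised to medium-only cells or to SN-38 alone. Curve inflection points plotted vs modulator concentration to derive tmax, tmin, ctmin and c½tmax. Triplicates, at least three experiments; multiple t-test.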

[21] = Effect on total ABCG2 in MDCK2 cells at 10 nM after 4 to 7 days in presence of SN-38 by Western blot analysis; type: ADME, cell-based, Canis lupus familiaris; conditions: dog, mdck-ii, 0.01 µM, time 4-7 day
Summary of the method: as §3

[22] = molecular target: T1, Broad substrate specificity ATP-binding cassette transporter ABCG2; experiment: Inhibition of human ABCG2-mediated multidrug resistance in MDCK2 cells assessed as potentiation of SN-38-induced cytotoxicity at 10 to 50 nM measured up to 7 days by MTT assay; type: cell-based; conditions: mdck-ii, 168 h, dose 10-50 nM, time <=7 day
Summary of the method: as §4

[23] = system: ABCG2; experiment: Therapeutic ratio of GI50 for Growth inhibition of MDCK2 cells over expressing human ABCG2 to IC50 for inhibition of human ABCG2 expressed in MDCK2 cells co-expressing GFP preincubated for 30 mins followed by Hoechst 33342 addition and measured every 60 sec for 120 mins by fluorescence assay; type: toxicity, cell-based; conditions: dog, MDCK2 cells overexpressing human ABCG2, probe Hoechst 33342; read-out: TI
[24] = molecular target: T1, Broad substrate specificity ATP-binding cassette transporter ABCG2; experiment: Inhibition of human ABCG2-mediated multidrug resistance in MDCK2 cells assessed as potentiation of SN-38-induced cytotoxicity at 10 to 50 nM after 5 days by MTT assay; type: cell-based; conditions: mdck-ii, 120 h, dose 10-50 nM, time 5 day
[25] = system: ABCG2; experiment: Therapeutic ratio of GI50 for Growth inhibition of MDCK2 cells over expressing human ABCG2 to IC50 for inhibition of human ABCG2 expressed in MDCK2 cells co-expressing GFP preincubated for 15 mins followed by pheophorbideA addition and measured after 2 hrs by flow cytometric analysis; type: toxicity, cell-based; conditions: dog, MDCK2 cells overexpressing human ABCG2, probe pheophorbide A; read-out: TI
[26] = molecular target: T1, Broad substrate specificity ATP-binding cassette transporter ABCG2; experiment: Inhibition of human ABCG2-mediated multidrug resistance in MDCK2 cells assessed as potentiation of SN-38-induced cytotoxicity by measuring time need to achieve half maximal cell death at 10 to 50 nM measured up to 7 days by MTT assay; type: cell-based; conditions: mdck-ii, 168 h, dose 10-50 nM, time <=7 day
Summary of the method: as §4

[27] = molecular target: T2, ABCG2; experiment: Inhibition of human ABCG2 expressed in MDCK2 cells co-expressing GFP preincubated for 30 mins followed by Hoechst 33342 addition and measured every 60 sec for 120 mins by fluorescence assay relative to control; type: cell-based, MDCK-II; conditions: probe Hoechst 33342, read-out: Imax
Summary of the method: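 MDCK II cells transfected with human ABCG2 cDNA C-terminally fused to GFP. Steady-state means vs log concentration fitted by 3- or 4-parameter logistic to give IC50.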

Sequence of ATP-dependent translocase ABCB1 (P08183 whole entry): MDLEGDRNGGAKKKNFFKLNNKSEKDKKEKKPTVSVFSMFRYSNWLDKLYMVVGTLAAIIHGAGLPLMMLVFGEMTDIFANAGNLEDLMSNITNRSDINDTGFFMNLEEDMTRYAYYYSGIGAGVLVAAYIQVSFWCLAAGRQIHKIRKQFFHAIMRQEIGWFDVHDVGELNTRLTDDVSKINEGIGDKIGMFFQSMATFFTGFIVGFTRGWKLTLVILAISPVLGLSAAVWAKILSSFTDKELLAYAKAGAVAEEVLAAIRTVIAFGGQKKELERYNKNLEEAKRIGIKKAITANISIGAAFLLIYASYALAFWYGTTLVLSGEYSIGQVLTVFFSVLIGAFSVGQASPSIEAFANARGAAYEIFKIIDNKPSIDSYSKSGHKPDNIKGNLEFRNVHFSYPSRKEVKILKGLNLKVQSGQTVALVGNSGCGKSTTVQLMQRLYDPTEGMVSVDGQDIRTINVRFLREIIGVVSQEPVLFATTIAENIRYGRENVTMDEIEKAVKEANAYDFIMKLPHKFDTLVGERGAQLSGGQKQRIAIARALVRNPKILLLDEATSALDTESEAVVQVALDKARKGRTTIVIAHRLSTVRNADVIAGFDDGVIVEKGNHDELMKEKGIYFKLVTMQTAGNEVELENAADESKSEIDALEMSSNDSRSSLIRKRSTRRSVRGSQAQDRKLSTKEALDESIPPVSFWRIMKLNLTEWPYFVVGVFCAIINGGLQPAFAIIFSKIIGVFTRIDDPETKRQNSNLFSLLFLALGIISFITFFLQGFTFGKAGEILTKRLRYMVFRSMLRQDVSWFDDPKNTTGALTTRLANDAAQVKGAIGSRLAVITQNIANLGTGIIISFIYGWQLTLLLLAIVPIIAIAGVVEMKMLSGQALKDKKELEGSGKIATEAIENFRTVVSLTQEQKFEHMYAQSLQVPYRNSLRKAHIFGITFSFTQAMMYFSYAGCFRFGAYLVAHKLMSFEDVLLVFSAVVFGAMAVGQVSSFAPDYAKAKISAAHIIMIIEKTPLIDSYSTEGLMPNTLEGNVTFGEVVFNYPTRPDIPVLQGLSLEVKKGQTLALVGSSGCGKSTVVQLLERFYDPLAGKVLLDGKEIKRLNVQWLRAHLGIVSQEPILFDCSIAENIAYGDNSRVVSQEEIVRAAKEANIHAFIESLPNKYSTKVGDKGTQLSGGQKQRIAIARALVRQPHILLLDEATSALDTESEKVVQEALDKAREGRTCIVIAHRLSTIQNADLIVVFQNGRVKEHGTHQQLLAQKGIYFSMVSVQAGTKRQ

Cc1cc(Nc2ccc3ncccc3c2)nc(-c2ccccc2)n1
GI50 at 72 h [1]: 22.6 µM | selectivity ratio [2]: 5.6 | IC50 [3]: 0.151 µM | IC50 [4]: 5.13 µM | Activity [5]: Non-Toxic | GI50 at 72 h [6]: 38.4 µM | GI50 at 72 h [7]: 35.4 µM | selectivity ratio [8]: 279 | GI50 at 72 h [9]: 42.1 µM | selectivity ratio [10]: 4.9 | Activity [11]: Non-Toxic | GI50 at 72 h [12]: 28.9 µM | Emax at 2 h [13]: 79%

Cc1cc(Nc2ccc(C#N)c(C)c2)nc(-c2ccccc2)n1
Activity [14]: 36% | IC50 [3]: 0.175 µM | GI50 at 72 h [15]: 15.7 µM | Activity [5]: Non-Toxic | EC50 [16]: 0.0173 µM | GI50 at 72 h [17]: 15.7 µM | Activity [18]: 24% | IC50 [19]: 0.0935 µM | fold change (FC) [20]: 2 | Activity [21]: Non-Toxic | inhibition (INH) [22]: Active | selectivity ratio [23]: 167 | inhibition (INH) [24]: Active | selectivity ratio at 2 h [25]: 90 | Tmin [26]: 4.25 days | Activity [11]: Non-Toxic | Emax at 2 h [27]: 106% | Emax at 2 h [13]: 76%
